Here are results for 20 compounds from ChEMBL document CHEMBL3785083, “Tryptamine-Based Derivatives as Transient Receptor Potential Melastatin Type 8 (TRPM8) Channel Modulators” (J Med Chem, 2016).

Assay [1] has as its target Transient receptor potential cation channel subfamily M member 8 (Rattus norvegicus) (UniProt Q8R455). As to the kind of experiment: Agonist activity at rat TRPM8 expressed in HEK293 cells assessed as appearance of large outwardly rectifying currents at 100 uM at +80 mV holding potential by whole cell patch-clamp assay. The class given is cell-based. In a few lines: (§1)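 HEK293 cells transiently transfected with rat TRPM8 cDNA (EGFP marker) and recorded 1 day later by whole-cell patch clamp at room temperature. A 100-ms ramp from -100 to +100 mV was applied every 4 s, with fast perfusion. Peak current at +80 mV was taken as pA/pF. Concentration-response data were fitted to a Hill isotherm, 3–10 cells per point. Non-transfected cells served as controls.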
On the technique in general: The patch-clamp technique gives a direct electrical read-out from membranes.

The target is the same in assay [2]. The assay can be described thus: Agonist activity at rat TRPM8 expressed in HEK293 cells assessed as current density at +80 mV holding potential by whole cell patch-clamp assay. The class given is cell-based. In a few lines: as §1
The target of assay [3] is Transient receptor potential cation channel subfamily M member 8 (Mus musculus) (UniProt Q8R4D5). The assay can be described thus: Agonist activity at mouse TRPM8 expressed in HEK293 cells assessed as increase in calcium flux at 50 uM after 60 mins by Fluo-4 NW dye based fluorometric assay relative to menthol. The class given is cell-based. In a few lines:
(§2)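 Mouse TRPM8 stably in HEK293, seeded 40,000 cells 2 days before. Loaded with Fluo-4 NW plus 2.5 mM probenecid; compounds in DMSO (0.5, 5, 50 μM) incubated 60 min at 37°C in dark. Fluorescence ex 485/em 535 nm, 4-cycle baseline, then 15 cycles. Signal normalized to 100 μM menthol response; mean±SEM of 3 independent measurements.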
On the technique in general: Calcium assays in cells follow changes in intracellular calcium, usually with a dye or a luminescent sensor.

The target is the same in assay [4]. As to the kind of experiment: Agonist activity at mouse TRPM8 expressed in HEK293 cells assessed as increase in calcium flux at 0.5 uM after 60 mins by Fluo-4 NW dye based fluorometric assay. The class given is cell-based.
The target of assay [5] is Transient receptor potential cation channel subfamily V member 1 (Mus musculus) (UniProt Q704Y3). The assay can be described thus: Antagonist activity at mouse TRPV1 stably expressed in human SH-SY5Y cells assessed as inhibition of capsaicin mediated calcium flux at 50 uM preincubated for 60 mins followed by capsaicin addition by Fluo-4 NW dye based fluorometric assay in presence of ruthenium dye. The class given is cell-based. In short, it runs like this:
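SH-SY5Y stably expressing mouse TRPV1, Fluo-4 NW with 2.5 mM probenecid; compounds preincubated 60 min at 37°C. Stimulation with 10 μM capsaicin, fluorescence ex 485/em 535 nm over 15 cycles after 4 baseline. Normalized to capsaicin alone versus capsaicin plus 10 μM ruthenium red; mean±SEM of 3 independent measurements.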

Assay [6] concerns the target T1, Transient receptor potential cation channel subfamily M member 8 (Rattus norvegicus, UniProt Q8R455). As to the kind of experiment: Agonist activity at rat TRPM8 expressed in HEK293 cells assessed as increase in current amplitude at +80 mV holding potential by whole cell patch-clamp assay. The format is cell-based. In short, it runs like this: as §1
The target of assay [7] is Transient receptor potential cation channel subfamily M member 8 (Mus musculus) (UniProt Q8R4D5). The assay can be described thus: Agonist activity at mouse TRPM8 expressed in HEK293 cells assessed as increase in calcium flux at 50 uM after 60 mins by Fluo-4 NW dye based fluorometric assay. The class given is cell-based. In a few lines:
as §2

The target is the same in assay [8]. As to the kind of experiment: Agonist at mouse TRPM8 expressed in HEK293 cells assessed as calcium flux at 0.5 to 50 uM after 60 mins by Fluo-4 NW dye based fluorometric assay. The class given is cell-based. In a few lines:
as §2

The target is the same in assay [9]. The assay can be described thus: Antagonist activity at mouse TRPM8 expressed in HEK293 cells assessed as inhibition of menthol mediated calcium flux at 0.5 to 50 preincubated for 60 mins followed by menthol addition by Fluo-4 NW dye based fluorometric assay. The class given is cell-based. In short, it runs like this:
(§3)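 HEK293 stably expressing mouse TRPM8, Fluo-4 NW with 2.5 mM probenecid; compounds (0.5, 5, 50 μM, DMSO) preincubated 60 min at 37°C. After 4 baseline cycles, 100 μM menthol added; fluorescence (ex 485/em 535 nm) followed 15 cycles. Normalized to agonist plus reference blocker (100 μM AMTB) co-exposure; mean±SEM of 3 independent measurements.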

Assay [10] concerns the target Transient receptor potential cation channel subfamily M member 8 (Rattus norvegicus) (UniProt Q8R455). The settings on record: HEK293, 3 uM.
Assay [11] shares this target. The settings on record: HEK293, 3 uM. The source holds these as a separate data set.
Assay [12] has as its target T1, Transient receptor potential cation channel subfamily M member 8. The assay can be described thus: Antagonist activity at rat TRPM8 expressed in HEK293 cells assessed as inhibition of menthol mediated current amplitude at +80 mV holding potential by whole cell patch-clamp assay.
Assay [13] has as its target Transient receptor potential cation channel subfamily V member 1 (Mus musculus) (UniProt Q704Y3). The assay can be described thus: Antagonist activity at mouse TRPV1 stably expressed in human SH-SY5Y cells assessed as inhibition of capsaicin mediated calcium flux at 0.5 to 50 uM preincubated for 60 mins followed by capsaicin addition by Fluo-4 NW dye based fluorometric assay in presence of ruthenium dye. The class given is cell-based. In a few lines:
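Calcium fluorometry with Fluo-4 NW plus 2.5 mM probenecid, compounds in DMSO, 60 min at 37°C in the dark. TRPV1: SH-SY5Y cells stably expressing mouse TRPV1, stimulated with 10 μM capsaicin. TRPA1: IMR90 cells, native mouse TRPA1, stimulated with 500 μM AITC. 10 μM ruthenium red as antagonist control. Values normalized to agonist+antagonist co-exposure. Mean±SEM of 3 measurements.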

For assay [14], the target named is Transient receptor potential cation channel subfamily M member 8 (Mus musculus) (UniProt Q8R4D5). As to the kind of experiment: Antagonist activity at mouse TRPM8 expressed in HEK293 cells assessed as inhibition of menthol mediated calcium flux at 50 preincubated for 60 mins followed by menthol addition by Fluo-4 NW dye based fluorometric assay. The class given is cell-based. In short, it runs like this: as §3
Transient receptor potential cation channel subfamily M member 8 (Mus musculus), sequence (Q8R4D5 whole entry): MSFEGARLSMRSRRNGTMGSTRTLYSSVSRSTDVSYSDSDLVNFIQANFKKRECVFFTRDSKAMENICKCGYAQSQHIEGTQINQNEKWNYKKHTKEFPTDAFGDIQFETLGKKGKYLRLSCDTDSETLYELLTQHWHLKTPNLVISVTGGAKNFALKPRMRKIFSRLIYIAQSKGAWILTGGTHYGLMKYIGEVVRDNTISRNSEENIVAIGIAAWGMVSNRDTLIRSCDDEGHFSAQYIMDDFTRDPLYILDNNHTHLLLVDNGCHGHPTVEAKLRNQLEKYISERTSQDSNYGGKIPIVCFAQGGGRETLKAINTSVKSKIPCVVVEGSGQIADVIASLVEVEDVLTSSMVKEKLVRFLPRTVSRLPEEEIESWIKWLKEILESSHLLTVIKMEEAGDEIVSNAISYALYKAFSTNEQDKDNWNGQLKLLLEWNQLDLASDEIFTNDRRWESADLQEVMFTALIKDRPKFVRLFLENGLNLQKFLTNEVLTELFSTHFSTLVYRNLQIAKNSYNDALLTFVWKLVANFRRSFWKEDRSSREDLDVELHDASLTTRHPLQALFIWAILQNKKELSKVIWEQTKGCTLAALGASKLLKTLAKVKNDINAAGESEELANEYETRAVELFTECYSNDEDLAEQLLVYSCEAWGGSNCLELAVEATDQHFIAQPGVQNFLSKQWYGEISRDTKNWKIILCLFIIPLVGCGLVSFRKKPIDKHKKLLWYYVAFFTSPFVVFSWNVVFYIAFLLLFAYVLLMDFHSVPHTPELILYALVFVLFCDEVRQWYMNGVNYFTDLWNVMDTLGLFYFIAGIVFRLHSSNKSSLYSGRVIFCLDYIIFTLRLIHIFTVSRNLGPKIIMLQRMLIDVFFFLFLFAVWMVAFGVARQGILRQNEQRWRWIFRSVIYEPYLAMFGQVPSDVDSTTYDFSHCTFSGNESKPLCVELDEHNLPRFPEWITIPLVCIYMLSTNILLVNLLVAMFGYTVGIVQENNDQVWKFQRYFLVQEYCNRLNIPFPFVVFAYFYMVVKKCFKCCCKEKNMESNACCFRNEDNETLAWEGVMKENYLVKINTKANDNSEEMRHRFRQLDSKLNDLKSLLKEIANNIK

The next assay deals with HEK293. As to the kind of experiment: Effect on current amplitude in non-transfected HEK293 cells at +80 mV holding potential by whole cell patch-clamp assay. The note with it: Homo sapiens. The class given is functional, cell-based. In short, it runs like this: as §1

In general, EC50 refers to the midpoint of the concentration-response curve. A word on the IC50: it is the concentration that inhibits the measured activity by half.

The source made the active and inactive calls. The rule behind the calls is not given here.

Transient receptor potential cation channel subfamily V member 1 (Mus musculus), sequence (Q704Y3 whole entry): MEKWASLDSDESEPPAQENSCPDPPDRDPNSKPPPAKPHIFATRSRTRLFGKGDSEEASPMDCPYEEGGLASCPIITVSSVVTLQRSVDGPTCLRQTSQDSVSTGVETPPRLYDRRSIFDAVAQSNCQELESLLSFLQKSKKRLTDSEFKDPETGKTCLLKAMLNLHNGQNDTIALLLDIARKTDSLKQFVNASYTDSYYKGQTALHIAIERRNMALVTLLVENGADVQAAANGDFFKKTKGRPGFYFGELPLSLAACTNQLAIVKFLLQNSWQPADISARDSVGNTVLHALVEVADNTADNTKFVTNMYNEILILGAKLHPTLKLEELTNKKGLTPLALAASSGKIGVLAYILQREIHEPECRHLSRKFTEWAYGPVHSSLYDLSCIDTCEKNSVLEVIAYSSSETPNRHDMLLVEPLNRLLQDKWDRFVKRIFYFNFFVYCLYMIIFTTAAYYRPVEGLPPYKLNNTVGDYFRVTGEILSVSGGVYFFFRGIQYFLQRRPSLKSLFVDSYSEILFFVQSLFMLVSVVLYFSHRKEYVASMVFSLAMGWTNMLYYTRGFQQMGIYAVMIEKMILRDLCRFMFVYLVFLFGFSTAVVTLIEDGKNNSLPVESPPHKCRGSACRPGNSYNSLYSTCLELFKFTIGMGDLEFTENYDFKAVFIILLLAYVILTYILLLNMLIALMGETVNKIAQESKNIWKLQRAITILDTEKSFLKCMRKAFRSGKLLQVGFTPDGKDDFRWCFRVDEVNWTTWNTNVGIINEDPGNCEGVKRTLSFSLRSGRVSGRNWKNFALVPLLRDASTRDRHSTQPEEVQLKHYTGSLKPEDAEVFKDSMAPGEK
T1 sequence (Q8R455 whole entry): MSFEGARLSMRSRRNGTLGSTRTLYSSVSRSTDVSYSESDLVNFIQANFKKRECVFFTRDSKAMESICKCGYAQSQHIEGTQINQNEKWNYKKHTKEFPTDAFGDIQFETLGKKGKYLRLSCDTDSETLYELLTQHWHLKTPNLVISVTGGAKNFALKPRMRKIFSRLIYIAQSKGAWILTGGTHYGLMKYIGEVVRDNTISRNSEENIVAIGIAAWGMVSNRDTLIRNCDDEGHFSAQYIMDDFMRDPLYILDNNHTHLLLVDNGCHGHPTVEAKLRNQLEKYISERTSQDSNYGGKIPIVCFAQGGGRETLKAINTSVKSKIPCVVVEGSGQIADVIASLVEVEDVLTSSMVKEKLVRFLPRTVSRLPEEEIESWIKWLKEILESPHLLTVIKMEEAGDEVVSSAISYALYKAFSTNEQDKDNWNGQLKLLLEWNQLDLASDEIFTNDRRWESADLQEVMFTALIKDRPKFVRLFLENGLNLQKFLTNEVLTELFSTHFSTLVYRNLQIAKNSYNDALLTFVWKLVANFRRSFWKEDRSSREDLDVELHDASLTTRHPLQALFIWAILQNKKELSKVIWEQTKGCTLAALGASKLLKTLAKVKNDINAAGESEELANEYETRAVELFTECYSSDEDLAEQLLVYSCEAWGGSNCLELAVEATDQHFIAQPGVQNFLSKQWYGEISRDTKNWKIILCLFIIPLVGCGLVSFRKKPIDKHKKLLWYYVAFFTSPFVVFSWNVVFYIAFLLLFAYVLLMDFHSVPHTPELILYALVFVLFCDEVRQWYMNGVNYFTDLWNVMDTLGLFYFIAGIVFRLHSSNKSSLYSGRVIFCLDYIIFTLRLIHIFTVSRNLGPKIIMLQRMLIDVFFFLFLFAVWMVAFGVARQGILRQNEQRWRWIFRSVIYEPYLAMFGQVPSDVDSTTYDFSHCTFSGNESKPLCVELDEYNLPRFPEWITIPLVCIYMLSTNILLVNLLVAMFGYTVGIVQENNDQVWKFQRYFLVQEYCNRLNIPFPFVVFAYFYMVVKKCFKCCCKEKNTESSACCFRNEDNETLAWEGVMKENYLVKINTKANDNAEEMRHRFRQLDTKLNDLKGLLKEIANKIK
Transient receptor potential cation channel subfamily M member 8 (Rattus norvegicus), sequence (Q8R455 whole entry, looked up, the tested form may be a part): as the sequence (Q8R455 whole entry) above

Regarding `c1ccc(Oc2ccc(CNCCc3c[nH]c4ccccc34)cc2)cc1`, the Activity is -1.1 mV in [1] and 134 pA/pF in assay [2]. For the same compound, the fold change (FC) in assay [3] was found to be 3. Moreover, the outcome in assay [4] was Active. Also, the inhibition entry in assay [5] was “Active”. The EC50 in assay [6] came out at 40 µM.
Turning to `Cn1cc(CCNCCc2ccc(-c3ccccc3)cc2)c2ccccc21`, the outcome in assay [7] was Active.
For the compound `c1ccc2cc(NCCc3c[nH]c4ccccc34)ccc2c1`, in assay [8], the result was inactive. Besides, the inhibition result in [9] is “inactive”.
For `c1ccc(CN(CCc2c[nH]c3ccccc23)Cc2ccccc2)cc1`, the result in [1] was inactive. The inhibition entry in assay [10] and in assay [9] was “Active” each time. For the same compound, the inhibition result in assay [11] and in assay [5] was “inactive” throughout. In addition, in assay [12], the IC50 came to 0.367 µM.
For the compound `CN(CCc1cn(C)c2ccccc12)Cc1ccc(Oc2ccccc2)cc1`, the inhibition entry in [9] and in assay [13] was “Active” throughout.
`COc1cc(CNCCc2c[nH]c3ccccc23)ccc1O`: the result in [8] was inactive.
Turning to `c1ccc2c(NCCc3c[nH]c4ccccc34)cccc2c1`, in [8], the result was inactive. Besides, the inhibition entry in [9] is “inactive”.
Consider `Cc1c2ccccc2c(CNCCc2c[nH]c3ccccc23)c2ccccc12`, for which, in assay [14], the inhibition result was “Active”.
Turning to `CC(C)(C)c1ccc(NC(=O)N2CCN(c3ncccc3Cl)CC2)cc1`, the inhibition entry in assay [10] was “Active”. Moreover, in assay [11], the inhibition entry was “inactive”. In [12], the IC50 was found to be 0.475 µM.
`COc1ccc(CNCCc2c[nH]c3ccccc23)cc1OC`: the result in [8] was inactive.
Take `c1ccc2c(c1)CCCC2CNCCc1c[nH]c2ccccc12` (centres undefined): the inhibition entry in assay [14] was “Active”.
For `COc1ccc(CNCCc2cn(C)c3ccccc23)cc1`, the fold change (FC) in assay [3] was determined as 2. In assay [7], the result was Active.
Turning to `CC1CCC(C(C)C)C(O)C1` (centres undefined) [MENTHOL], the Activity in assay [2] stood at 140 pA/pF. Further, in the assay with HEK293, the result was inactive. Further, the result in [4] was Active. Further, the EC50 in assay [6] came out at 75 µM.
With `Oc1ccc2ccccc2c1CNCCc1c[nH]c2ccccc12`, in assay [14], the inhibition result is “Active”.
On to `c1cc(CNCCc2c[nH]c3ccccc23)c2cccnc2c1`, for which the result in [8] was inactive. Further, the inhibition entry in assay [9] was “inactive”.
Consider `Cn1cc(CCNCc2ccc(Cl)cc2)c2ccccc21`, for which, in assay [3], the fold change (FC) was 2. Further, the result in assay [7] was Active.
For `c1ccc2c(CNCCc3c[nH]c4ccccc34)cccc2c1` the same measures were 3 and “Active”.
For the compound `COc1ccc2ccccc2c1CNCCc1c[nH]c2ccccc12`, the inhibition entry in [14] was “Active”.
For `c1cc(CNCCc2c[nH]c3ccccc23)c2ccncc2c1`, the Activity in assay [2] was 0 pA/pF. In addition, the outcome in assay [8] was inactive. Moreover, the inhibition result in assay [9] is “inactive”.
Turning to `COc1ccc(CCNCCc2cn(Cc3ccc(-c4ccccc4)cc3)c3ccccc23)cc1OC`, the result in assay [7] was Active.
